This is a sample that favours compounds with a hit; in the whole collection about 1.4% have one here.
Vif inh: HIV Vif self-association inhibitors, primary screen, imaging, HEK293T, single point; HEK293T cells, Vif self-association by quenched fluorescence, 24 h; inhibition, % at 7.49 µM; 340,000 tested, 0.35% active; AID 602346, 2012; in the data active means inhibition above about 50%, passing the limit was not always enough
SR-BI uptake up: activators of SR-BI mediated DiI-HDL uptake, primary screen, ldlA[mSR-BI] CHO cells, DiI fluorescence. 3 h; 100 = double the neutral-control signal. activation, % at 12.5 µM. 320,000 tested, 0.096% active;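 active means mean replicate activation of at least 60% and every replicate at or above 60%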;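 further: 0% = median plate neutral-control signal and 100% = twice that signal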
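Material: SR-BI-overexpressing, LDLR-lacking CHO cells | Dosing: Single compound concentration, delivered by pin transfer | Probe or stimulus: Labelled HDL, 10 µg/mL | Signal: Bottom-read cell fluorescence after medium removal, ex 550/em 595 nm | Schedule: 3 h, 37 °C | Evaluation: HDL uptake via cellular fluorescence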
PKA-R2B act: activators of PKA-R2B holoenzyme, primary screen, biochemical, fluorescence polarization, Cy5-IP20, human; PKA-R2B holoenzyme dissociation; R2B truncated from residue 108, S112A mutant; 0% DMSO only, 100% 113 µM cGMP; activation, % at 11.4 µM; 340,000 tested, 0.079% active;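 active means activation above a cutoff set at the mean over all compounds plus 3 SD, cut at about 18% in these data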;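 further: higher means more holoenzyme dissociation and a rise in polarization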
Target sequence (P31323 whole entry, looked up, other chains not shown, the tested form may be a part): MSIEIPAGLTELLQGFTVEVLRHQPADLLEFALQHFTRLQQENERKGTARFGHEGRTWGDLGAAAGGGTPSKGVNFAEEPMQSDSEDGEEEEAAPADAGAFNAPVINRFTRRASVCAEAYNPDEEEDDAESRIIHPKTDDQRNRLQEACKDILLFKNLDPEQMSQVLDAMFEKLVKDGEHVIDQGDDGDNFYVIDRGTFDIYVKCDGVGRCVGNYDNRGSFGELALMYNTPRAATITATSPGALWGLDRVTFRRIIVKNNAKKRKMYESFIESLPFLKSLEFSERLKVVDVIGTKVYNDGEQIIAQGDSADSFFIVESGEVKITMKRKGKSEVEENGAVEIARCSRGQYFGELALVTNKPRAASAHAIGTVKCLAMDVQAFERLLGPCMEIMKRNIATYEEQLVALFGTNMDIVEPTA
PKA-R1A activ: activators of PKA-R1A holoenzyme, primary screen, biochemical, fluorescence polarization, Cy5-IP20, bovine R1A, mouse PKAc. PKA-R1A dissociation; scaled: DMSO 0%, 113 µM cGMP 100%. 340,000 tested, 0.083% active. activation, % at 11.4 µM. AID 504707, 2011. cAMP-dependent protein kinase type I-alpha regulatory subunit (Bos taurus) + …;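 active means percent activation above the mean of all tested compounds plus 3 SD, cut at about 19% in these data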;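 further: higher means more PKAc released from R1A so a rise in polarization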
SR-BI HDL uptake: inhibitors of SR-BI mediated HDL lipid uptake, primary screen, ldlA[mSR-BI] cells, fluorescence, single point; Scavenger receptor class B member 1 (Mus musculus), Q61009; ldlA[mSR-BI] CHO cells, DiI-HDL uptake fluorescence, 3 h; inhibition, % at 12.5 µM; 320,000 tested, 0.96% active;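 active means mean replicate inhibition of at least 70% and a set share of replicates each scoring 70 or more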;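 further: 0% = median of neutral control wells and 100% = median of positive control wells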
* hit, by the source's call.

What do the screens show for `Cn1c(N)c(C(=O)CSc2nnc(Cc3cccs3)n2C2CC2)c(=O)n(C)c1=O`?
Vif inh: -0.3; SR-BI uptake up: 13.2; PKA-R2B act: -3.5; PKA-R1A activ: -0.2; SR-BI HDL uptake: -13.2

How did COCCNc1nnc(SCC(=O)Nc2sc3c(c2C(=O)c2ccccc2)CCCC3)s1 do in these assays?
Vif inh: -2.9; SR-BI uptake up: -74.6; PKA-R2B act: -11.6; PKA-R1A activ: -5.1; SR-BI HDL uptake: 74.5*

How did CCn1c(SCC(=O)Nc2cc(C)on2)nnc1-c1ccc(OC)cc1 do in these assays?
Vif inh: 50.1*; SR-BI uptake up: -16.3; PKA-R2B act: -3.2; PKA-R1A activ: -10.4; SR-BI HDL uptake: 16.3

Results for COc1c(C(=O)Nc2ccc3[nH]c(=O)[nH]c3c2)cc2ccccc2c1Br ?
Vif inh: 7.2; SR-BI uptake up: -78.0; PKA-R2B act: -3.4; PKA-R1A activ: 0.8; SR-BI HDL uptake: 78.0*

Results for NC(=O)c1c(NC(=O)c2ccc(N3C(=O)CCC3=O)cc2)sc2c1CCCC2 ?
Vif inh: -2.9; SR-BI uptake up: -75.4; PKA-R2B act: -18.0; PKA-R1A activ: -4.8; SR-BI HDL uptake: 75.4*

What do the screens show for `CN(/N=C/c1ccc(N(C)C)cc1)C1=NS(=O)(=O)c2ccccc21`?
Vif inh: 127.9*; SR-BI uptake up: -43.1; PKA-R2B act: -1.2; PKA-R1A activ: -2.5; SR-BI HDL uptake: 43.1

Results for Cc1ccccc1OCCC(=O)N1CCN(S(=O)(=O)c2ccc(Br)cc2)CC1 ?
Vif inh: 7.1; SR-BI uptake up: -8.8; PKA-R2B act: 0.6; PKA-R1A activ: -8.8; SR-BI HDL uptake: 8.8

What do the screens show for `O=C(/C=C/NNC(=O)c1cccc(Br)c1)c1cccc(Br)c1`?
Vif inh: 0.4; SR-BI uptake up: -68.1; PKA-R2B act: -11.3; PKA-R1A activ: -17.1; SR-BI HDL uptake: 68.1

What do the screens show for `O=C(CN1CCN(CC(=O)Nc2ccc(OCc3ccccc3)cc2)CC1)Nc1ccc(F)cc1`?
Vif inh: -13.7; SR-BI uptake up: 450.6*; PKA-R2B act: 4.5; PKA-R1A activ: 4.4; SR-BI HDL uptake: -450.6

What do the screens show for `N#C/C(=C/c1cn(-c2ccccc2)nc1-c1cccc(OCc2ccccc2)c1)C(=O)NCCCn1ccnc1`?
Vif inh: 8.2; SR-BI uptake up: 84.4*; PKA-R2B act: 3.5; PKA-R1A activ: -5.7; SR-BI HDL uptake: -84.3

Results for O=C(NCC(c1ccc(F)cc1)N1CCOCC1)c1cccc(Br)c1 (centres undefined) ?
Vif inh: 3.5; SR-BI uptake up: 2.9; PKA-R2B act: 4.7; PKA-R1A activ: 9.4; SR-BI HDL uptake: -2.9

Results for COC(=O)CSc1nc(-c2ccc(F)cc2)cc(C(F)(F)F)n1 ?
Vif inh: 3.6; SR-BI uptake up: -22.9; PKA-R2B act: -0.9; PKA-R1A activ: -0.2; SR-BI HDL uptake: 22.9

Results for CC(=O)Nc1ccc(-c2ccnc3c2CC(C)(C(=O)Nc2cccc(OC(F)(F)F)c2)O3)cc1 (centres undefined) ?
Vif inh: 4.1

Results for Cc1cc(=O)c2c([nH]1)c(C)cc1[nH]c(C)c(C)c12 ?
Vif inh: 2.4; SR-BI uptake up: 20.6; PKA-R2B act: 7.1; PKA-R1A activ: -6.0; SR-BI HDL uptake: -20.6

Results for CCN1CCc2c(OCc3ccccc3)cccc2C1=O ?
Vif inh: -3.1; SR-BI uptake up: -80.1; PKA-R2B act: -9.8; PKA-R1A activ: -3.6; SR-BI HDL uptake: 80.1*

What do the screens show for `CCN1/C(=C\C=C(C(C)=O)C(C)=O)Sc2ccccc21`?
Vif inh: 5.2; SR-BI uptake up: -36.6; PKA-R2B act: -1.7; PKA-R1A activ: 3.5; SR-BI HDL uptake: 36.6

How did CC(C)CNC(=O)c1cc2nc3c(c(C(F)(F)F)n2n1)CCc1ccccc1-3 do in these assays?
Vif inh: 3.7; SR-BI uptake up: -78.2; PKA-R2B act: 0.9; PKA-R1A activ: 0.9; SR-BI HDL uptake: 78.2*
